What all share (type): functional, cell-based
Test [1] in a line: Cytotoxicity against human […] cells by MTT assay. A digest of the protocol: (§1)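 Cells grown in RPMI-1640 with 10% (v/v) fetal calf serum, 100 μg ml⁻¹ penicillin and 100 μg ml⁻¹ streptomycin at 37 °C, humidified 5% CO₂, in 96-well cultures. Compounds from DMSO stocks; final DMSO 2% (v/v) or lower. MTT staining read as optical density. IC50 is the concentration reducing OD by 50% vs untreated cells. Mean ± SD of at least five independent determinations. Top concentration 300 μM.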

Test [2] concerns HepG2. In words: Cytotoxicity against human HepG2 cells by MTT assay. The method, boiled down:
as §1

Test [3] relates to MCF7. In words: Cytotoxicity against human MCF7 cells by MTT assay. The method, boiled down: as §1
In general terms: Tetrazolium dyes change colour on reduction, which living cells bring about.

Test [4] deals with OS-RC-2. The experiment in a line: Cytotoxicity against human OS-RC2 cells by MTT assay. A digest of the protocol:
as §1

Test [5] relates to 786-0. In words: Cytotoxicity against human 786-0 cells by MTT assay. The method, boiled down: as §1
The subject of test [6] is 769-P. The experiment in a line: Cytotoxicity against human 769-P cells by MTT assay. The method, boiled down:
as §1

For test [7], the system named is A-375. In words: Cytotoxicity against human A375 cells by MTT assay. The method, boiled down:
as §1

Test [8] has as its system HT-29. The experiment in a line: Cytotoxicity against human HT-29 cells by MTT assay. The method, boiled down:
as §1

In test [9] the test system is KB. The experiment in a line: Cytotoxicity against human KB cells by MTT assay. The method, boiled down:
as §1

Test [10] has as its system CWR22R. The experiment in a line: Cytotoxicity against human 22Rv1 cells by MTT assay. The method, boiled down:
as §1

By IC50 is commonly meant the concentration that gives 50% inhibition. Low values mean inhibition by little substance, high ones a need for much substance.

As to `NCCNC(=O)c1nccc2c1[nH]c1ccccc12`, the IC50 in test [1] was found to be 77.7 µM; in [2], 122 µM; in test [3] it was 80.4 µM; in [4], 63.9 µM; in test [5], 86.1 µM; in [6], 124 µM. For the same molecule, the IC50 in test [7] turned out to be 65.3 µM; in test [8], 55.6 µM; in [9] it was 118 µM; in test [10], 124 µM.

Turning to `NCCNc1nccc2c1[nH]c1ccccc12`, the concentration for half-maximal inhibition (IC50) worked out at 36 µM in test [1]; 30.6 µM in test [2]; 87.2 µM in [3]; 40 µM in [4]; 31.9 µM in [5]; 31.5 µM in [6]. Also, the IC50 is 33.4 µM in test [7], 33.4 µM in test [8], 25.4 µM in test [9] and 41.3 µM in [10].

For `CCCCn1c2ccccc2c2ccnc(Br)c21`, the IC50 in test [1] is greater than 300 µM; in test [2] it was greater than 300 µM; in test [3], 256 µM; in test [4], 136 µM; in [5] it was greater than 300 µM; in [6], greater than 300 µM. For the same molecule, the IC50 in test [7] was greater than 300 µM; in test [8], 186 µM; in [9], greater than 300 µM; in test [10], 236 µM.

As for `Fc1c(F)c(F)c(Cn2c3ccccc3c3ccnc(Br)c32)c(F)c1F`, the IC50 in test [1], in [2], in test [3], in [4], in test [5] and in test [6] was greater than 300 µM throughout. The IC50 in [7], in test [8], in test [9] and in [10] was greater than 300 µM each time.

With `Brc1nccc2c3ccccc3n(CCCc3ccccc3)c12`, the IC50 in test [1] is greater than 300 µM; in test [2] it was greater than 300 µM; in test [3], greater than 300 µM; in test [4], 93.9 µM; in test [5] it was greater than 300 µM; in [6], 123 µM. Also, the IC50 in test [7] was greater than 300 µM; in [8] it was 86.6 µM; in test [9] it was greater than 300 µM; in test [10], 88 µM.

Turning to `CCCCn1c2ccccc2c2ccnc(NCCN)c21`, the IC50 in [1] came to 25.3 µM; in test [2], 6.6 µM; in test [3], 33.6 µM; in test [4], 9.3 µM; in test [5] it was 18.9 µM; in test [6], 68.7 µM. Moreover, the IC50 in test [7] worked out at 22.8 µM; in test [8], 13.3 µM; in [9], 20.5 µM; in test [10] it was 14.2 µM.

As to `NCCNc1nccc2c3ccccc3n(Cc3ccc(F)cc3)c12`, the 50% inhibitory concentration (IC50) turned out to be 9.7 µM in [1]; 4.4 µM in [2]; 21.4 µM in [3]; 16.3 µM in test [4]; 18.8 µM in test [5]; 1.8 µM in test [6]. Further, the IC50 in test [7] was determined as 15.6 µM; in test [8], 9.1 µM; in [9] it was 19.1 µM; in test [10] it was 17.9 µM.

On to `NCCNc1nccc2c3ccccc3n(Cc3c(F)c(F)c(F)c(F)c3F)c12`, for which the IC50 in [1] is 11.9 µM; in test [2], 12.8 µM; in [3], 15.1 µM; in test [4], 12 µM; in [5] it was 5.8 µM; in test [6], 10.4 µM. Besides, the IC50 worked out at 12 µM in [7], 9.9 µM in test [8], 11.8 µM in test [9] and 12.5 µM in [10].

On to `NCCNc1nccc2c3ccccc3n(CCCc3ccccc3)c12`, for which the IC50 in test [1] worked out at 9.6 µM; in [2] it was 13.3 µM; in test [3], 9.3 µM; in test [4] it was 4.6 µM; in test [5], 6.9 µM; in [6], 11.1 µM. For the same molecule, the 50% inhibitory concentration (IC50) is 7.3 µM in test [7], 5.6 µM in test [8], 4.9 µM in test [9] and 8.6 µM in test [10].

In the case of `NCCCCNc1nccc2c3ccccc3n(CCCc3ccccc3)c12`, the IC50 stood at 8 µM in test [1]; 4 µM in test [2]; 12.8 µM in [3]; 4.2 µM in test [4]; 2.7 µM in test [5]; 2.2 µM in test [6]. For the same molecule, the IC50 stood at 9.5 µM in [7], 17.5 µM in test [8], 11.3 µM in [9] and 2.9 µM in [10].

Consider `NCCCCCCNc1nccc2c3ccccc3n(CCCc3ccccc3)c12`, for which the IC50 was 12.4 µM in test [1]; 12.1 µM in test [2]; 17.9 µM in test [3]; 8.4 µM in test [4]; 11.3 µM in test [5]; 13.6 µM in test [6]. In addition, the IC50 in [7] worked out at 16.3 µM; in test [8], 21.5 µM; in test [9] it was 13 µM; in [10], 11.5 µM.

For the molecule `NCCCCCCNC(=O)c1nccc2c1[nH]c1ccccc12`, the IC50 in [1] came to 109 µM; in test [2] it was 85.5 µM; in [3] it was 46.8 µM; in test [4], 58.5 µM; in [5] it was 72.7 µM; in test [6], 75.3 µM. The IC50 in [7] came to 37.7 µM; in test [8], 73.2 µM; in test [9], 86.9 µM; in [10] it was 33.6 µM.

For the molecule `CCN(CC)CCCNC(=O)c1nccc2c1[nH]c1ccccc12`, the IC50 in test [1] is 174 µM; in test [2], 243 µM; in [3] it was 164 µM; in [4], 93.9 µM; in [5], 111 µM; in test [6], 54 µM. Moreover, the IC50 in [7] was 107 µM; in [8] it was 61.2 µM; in [9], 62.3 µM; in test [10] it was 46.2 µM.

Take `CC[N+](C)(CC)CCCNC(=O)c1nccc2c1[nH]c1ccccc12`: the IC50 in test [1], in test [2], in test [3], in test [4], in test [5] and in test [6] was greater than 300 µM in each case. Also, the IC50 in test [7], in test [8], in [9] and in test [10] was greater than 300 µM each time.

For `CC[N+](CC)(CCCNC(=O)c1nccc2c1[nH]c1ccccc12)Cc1ccccc1`, the IC50 in [1] was greater than 300 µM; in test [2], greater than 300 µM; in [3], 51.1 µM; in [4] it was greater than 300 µM; in test [5], 137 µM; in test [6], 101 µM. Further, the IC50 in [7] was greater than 300 µM; in test [8] it was greater than 300 µM; in test [9], greater than 300 µM; in test [10] it was 71.4 µM.

As to `NCCNC(=O)c1nccc2c3ccccc3n(CCCc3ccccc3)c12`, the IC50 came to 20 µM in test [1]; 15.9 µM in [2]; 22.3 µM in [3]; 15.7 µM in [4]; 11.8 µM in test [5]; 32.5 µM in [6]. Also, the IC50 in test [7] was determined as 13.7 µM; in [8], 17.9 µM; in test [9], 9.9 µM; in test [10], 10.8 µM.

Take `CCN(CC)CCCNC(=O)c1nccc2c3ccccc3n(CCCc3ccccc3)c12`: the IC50 in test [1] came out at 22.3 µM; in test [2], 22.1 µM; in [3] it was 31.4 µM; in [4], 36.9 µM; in test [5], 31.4 µM; in test [6] it was 61 µM. In addition, the IC50 in [7] came to 33.8 µM; in [8] it was 53.4 µM; in [9], 14 µM; in [10], 26.9 µM.

Consider `Fc1ccc(Cn2c3ccccc3c3ccnc(Br)c32)cc1`, for which the half-maximal inhibitory concentration (IC50) in test [1] is greater than 300 µM; in test [2], greater than 300 µM; in test [3] it was greater than 300 µM; in test [4], greater than 300 µM; in test [5] it was greater than 300 µM; in test [6], 252 µM. Moreover, the IC50 in [7] is greater than 300 µM; in test [8] it was 245 µM; in test [9], greater than 300 µM; in test [10], greater than 300 µM.

In the case of `OCCNc1[nH]ccc2c3ccccc3nc1-2`, the IC50 in test [1] is greater than 300 µM; in [2], 130 µM; in [3], greater than 300 µM; in [4] it was 220 µM; in [5], greater than 300 µM; in [6], 272 µM. Also, the IC50 in test [7] is greater than 300 µM; in [8] it was greater than 300 µM; in test [9], greater than 300 µM; in test [10], 136 µM.

Values taken from ChEMBL document CHEMBL1275322, “Synthesis and cytotoxic evaluation of 1-carboxamide and 1-amino side chain substituted β-carbolines” (Eur J Med Chem, 2010).
